Test results taken from ChEMBL document CHEMBL3817756, “Synthesis and Anti-Influenza Activity of Pyridine, Pyridazine, and Pyrimidine C-Nucleosides as Favipiravir (T-705) Analogues” (J Med Chem, 2016).

Legend:
[1] = tested on: Influenza A virus; test: Antiviral activity against Influenza A virus A/WSN/33(H1N1) infected in MDCK cells assessed as inhibition of neuraminidase activity using 2'-(4-methylumbelliferyl)-alpha-D-N-acetylneuraminic acid substrate pretreated with cells for 24 hrs followed by viral infection measured after 20 hrs by fluorescence assay; assay type: functional, organism-based; details: A/WSN/1933(H1N1)
In short: (§1)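 MDCK cells at 1 × 10^4 cells/well in DMEM with 0.3% FBS, 1% penicillin/streptomycin and 1% DMSO. After 24 h, serially diluted compound was added for a further 24 h. Cells were infected with A/WSN/33 at 250 IU/well for 20 h at 37 °C. Supernatant was replaced with 25 μM MUNANA in 33 mM MES, pH 6.5, for 45 min at 30 °C. Reaction stopped with glycine pH 10.5/25% ethanol; fluorescence read at ex 355/em 460 nm. EC50 averaged over n ≥ 2.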

[2] = Prodrug conversion in NHBE cells assessed as ((2R,3S,4R,5S)-5-(2-carbamoyl-3-fluoropyridin-4-yl)-3,4-dihydroxytetrahydrofuran-2-yl)methyl tetrahydrogen triphosphate level per million cells at 50 uM after 24 hrs by LC-MS/Ms analysis; assay type: ADME, cell-based; details: human
[3] = tested on: A549; test: Prodrug conversion in human A549 cells assessed as ((2R,3S,4R,5S)-5-(2-carbamoyl-3-fluoropyridin-4-yl)-3,4-dihydroxytetrahydrofuran-2-yl)methyl tetrahydrogen triphosphate level per million cells at 50 uM after 24 hrs by LC-MS/Ms analysis; assay type: ADME, cell-based; details: a549, 24 h
[4] = tested on: MDCK; test: Prodrug conversion in MDCK cells assessed as ((2R,3S,4R,5S)-5-(2-carbamoyl-3-fluoropyridin-4-yl)-3,4-dihydroxytetrahydrofuran-2-yl)methyl tetrahydrogen triphosphate level per million cells at 50 uM after 24 hrs by LC-MS/Ms analysis; assay type: ADME, cell-based, Canis lupus familiaris; details: dog
[5] = Prodrug conversion in NHBE cells assessed as ((2R,3S,4R,5S)-5-(2-carbamoyl-3-fluoropyridin-4-yl)-3,4-dihydroxytetrahydrofuran-2-yl)methyl dihydrogen phosphate level per million cells at 50 uM after 24 hrs by LC-MS/Ms analysis; assay type: ADME, cell-based; details: human
[6] = tested on: A549; test: Prodrug conversion in human A549 cells assessed as ((2R,3S,4R,5S)-5-(2-carbamoyl-3-fluoropyridin-4-yl)-3,4-dihydroxytetrahydrofuran-2-yl)methyl dihydrogen phosphate level per million cells at 50 uM after 24 hrs by LC-MS/Ms analysis; assay type: ADME, cell-based; details: a549, 24 h
[7] = tested on: MDCK; test: Prodrug conversion in MDCK cells assessed as ((2R,3S,4R,5S)-5-(2-carbamoyl-3-fluoropyridin-4-yl)-3,4-dihydroxytetrahydrofuran-2-yl)methyl dihydrogen phosphate level per million cells at 50 uM after 24 hrs by LC-MS/Ms analysis; assay type: ADME, cell-based, Canis lupus familiaris; details: dog
[8] = tested on: Influenza A virus; test: Antiviral activity against Influenza A virus A/WSN/33(H1N1) infected in human A549 cells; assay type: functional, organism-based; details: A/WSN/1933(H1N1)
[9] = tested on: Influenza A virus; test: Antiviral activity against Influenza A virus infected in MDCK cells; assay type: functional, organism-based; in short: as §1
[10] = Cytotoxicity against MDCK cells after 10 mins by CellTiter-Glo assay; assay type: cell-based, Canis lupus familiaris; details: dog
In short: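 Uninfected cultures run in parallel with the MDCK neuraminidase antiviral assay. CellTiter-Glo reagent added, 10 min at room temperature, luminescence read.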

[11] = tested on: Blood; test: Prodrug conversion in Balb/c mouse assessed as 4-((2S,3R,4S,5R)-3,4-dihydroxy-5-(hydroxymethyl)tetrahydrofuran-2-yl)-3-fluoropicolinamide level in blood at 2 mg/kg, iv measured at 0.25 hrs post dose by LC-MS/MS analysis; assay type: ADME, organism-based; details: in vivo
In short: (§2)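 Female Balb/c mice (N = 2), fasted overnight, given the prodrug IV at 2 mg/kg in 10% DMSO/60% PEG400/30% water. Under isoflurane anaesthesia, blood sampled at 0.25 and 2 h post dose. Parent nucleoside measured in blood; monophosphate and triphosphate measured in lung.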

[12] = tested on: Lung; test: Prodrug conversion in Balb/c mouse assessed as ((2R,3S,4R,5S)-5-(2-carbamoyl-3-fluoropyridin-4-yl)-3,4-dihydroxytetrahydrofuran-2-yl)methyl dihydrogen phosphate level in lung at 2 mg/kg, iv measured at 0.25 hrs post dose by LC-MS/MS analysis; assay type: ADME, organism-based; details: in vivo; in short: as §2
[13] = tested on: Lung; test: Prodrug conversion in Balb/c mouse assessed as ((2R,3S,4R,5S)-5-(2-carbamoyl-3-fluoropyridin-4-yl)-3,4-dihydroxytetrahydrofuran-2-yl)methyl tetrahydrogen triphosphate level in lung at 2 mg/kg, iv measured at 0.25 hrs post dose by LC-MS/MS analysis; assay type: ADME, organism-based; details: in vivo; in short: as §2
[14] = tested on: Influenza A virus; test: Antiviral activity against Influenza A virus A/WSN/33(H1N1) infected in NHBE cells; assay type: functional, organism-based; details: A/WSN/1933(H1N1)
[15] = tested on: Blood; test: Prodrug conversion in Balb/c mouse assessed as 4-((2S,3R,4S,5R)-3,4-dihydroxy-5-(hydroxymethyl)tetrahydrofuran-2-yl)-3-fluoropicolinamide level in blood at 2 mg/kg, iv measured at 2 hrs post dose by LC-MS/MS analysis; assay type: ADME, organism-based; details: in vivo; in short: as §2
[16] = tested on: Lung; test: Prodrug conversion in Balb/c mouse assessed as ((2R,3S,4R,5S)-5-(2-carbamoyl-3-fluoropyridin-4-yl)-3,4-dihydroxytetrahydrofuran-2-yl)methyl dihydrogen phosphate level in lung at 2 mg/kg, iv measured at 2 hrs post dose by LC-MS/MS analysis; assay type: ADME, organism-based; details: in vivo; in short: as §2
[17] = tested on: Lung; test: Prodrug conversion in Balb/c mouse assessed as ((2R,3S,4R,5S)-5-(2-carbamoyl-3-fluoropyridin-4-yl)-3,4-dihydroxytetrahydrofuran-2-yl)methyl tetrahydrogen triphosphate level in lung at 2 mg/kg, iv measured at 2 hrs post dose by LC-MS/MS analysis; assay type: ADME, organism-based; details: in vivo, BLD = below limit of detection; in short: as §2
[18] = tested on: A549; test: Drug metabolism in human A549 cells assessed as nucleoside triphosphate formation at 50 uM after 24 hrs by LC-MS/Ms analysis; assay type: ADME, cell-based; details: a549, 24 h, BLD = below limit of detection

## C[C@H](NP(=O)(OC[C@H]1O[C@@H](c2ccnc(C(N)=O)c2F)[C@H](O)[C@@H]1O)Oc1ccccc1)C(=O)CC1CCCCC1 (stereo partly drawn)
[1]
  EC50: 129 µM
[2]; BLD = below limit of detection
  Drug metabolism: BLD
[3]; BLD = below limit of detection
  Drug metabolism: BLD
[4]; BLD = below limit of detection
  Drug metabolism: BLD
[5]
  Drug metabolism: 42.6 pmol
[6]
  Drug metabolism: 59.5 pmol
[7]
  Drug metabolism: 44.7 pmol
[8]
  EC50: 74.1 µM
[9]
  EC50: 129 µM

## CC(C)(C)C(=O)OCOP(=O)(OCOC(=O)C(C)(C)C)OC[C@H]1O[C@@H](c2ccnc(C(N)=O)c2F)[C@H](O)[C@@H]1O
[1]
  EC50: 5.8 µM
[10]
  CC50 at 10 min: > 400 µM
[2]
  Drug metabolism: 7.22 pmol
[3]
  Drug metabolism: 5 pmol
[4]
  Drug metabolism: 179 pmol
[5]
  Drug metabolism: 113 pmol
[6]
  Drug metabolism: 74 pmol
[7]
  Drug metabolism: 248 pmol
[11]
  Drug metabolism: 1436 nM
[12]
  Drug metabolism: 1764 nM
[13]
  Drug metabolism: < 60 nM
[14]
  EC50: 57.5 µM
[8]
  EC50: 34.7 µM
[9]
  EC50: 5.8 µM
[15]
  Drug metabolism: 422 nM
[16]
  Drug metabolism: 792 nM
[17]
  Drug metabolism: BLD

## NC(=O)c1nccc([C@@H]2O[C@H](CO)[C@@H](O)[C@H]2O)c1O
[1]
  EC50: 1.3 µM
[10]
  CC50 at 10 min: 2 µM

## NC(=O)c1nccc([C@@H]2O[C@](F)(CO)[C@@H](O)[C@H]2O)c1F
[1]
  EC50: 98 µM
[10]
  CC50 at 10 min: 185 µM
[18]
  Drug metabolism: BLD

## C#Cc1c([C@@H]2O[C@H](CO)[C@@H](O)[C@H]2O)ccnc1C(N)=O
[1]
  EC50: 36 µM
[10]
  CC50 at 10 min: 98 µM

## COc1c(C(N)=O)ccnc1[C@@H]1O[C@H](CO)[C@@H](O)[C@H]1O
[1]
  EC50: 88 µM
[10]
  CC50 at 10 min: 207 µM

## C=Cc1c([C@@H]2O[C@H](CO)[C@@H](O)[C@H]2O)ccnc1C(N)=O
[1]
  EC50: 58 µM
[10]
  CC50 at 10 min: 152 µM

## NC(=O)c1nccc([C@@H]2O[C@H](CO)[C@@H](O)[C@H]2O)c1Cl
[18]
  Drug metabolism: BLD
